The source of these data is ChEMBL document CHEMBL1132347, “Cytotoxicity of 2,2':6',2' '-terpyridineplatinum(II) complexes against human ovarian carcinoma” (J Med Chem, 1999).

Values joined by “and” are separate entries in the source; they are usually repeats but may differ in a detail not shown here. Identical values can stand only once.

The IC50 is the point on the concentration scale where inhibition reaches its midpoint.

Holding throughout (assay type): functional, cell-based
For assay [1], the system named is CH1. Description: In vitro inhibition of human ovarian cell line, resistant to doxorubicin (CH1doxR). A digest of the protocol:
(§1)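 Single viable cells seeded at 4000-5000/well in DMEM with 10% fetal calf serum and left to attach overnight. Compounds dissolved in water and added at once, 10 concentrations per drug, 4 wells per concentration, 96 h exposure. Cell number in treated versus control wells read by sulforhodamine B staining; IC50 is the concentration cutting absorbance by 50% relative to controls.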

A further assay deals with SK-OV-3. Description: In vitro inhibition of human ovarian cell line SKOV-3. A digest of the protocol:
as §1

Assay [2] has as its system A2780. In words: In vitro inhibition of human ovarian cell line, resistant to cisplatin (A2780cisR). The method in brief: as §1
In assay [3] the test system is CH1. Description: In vitro inhibition of human ovarian cell line (CH1). The method in brief: as §1
Assay [4] relates to A2780. In words: In vitro inhibition of human ovarian cell line A2780. The method in brief: as §1
For assay [5], the system named is CH1. In words: In vitro inhibition of human ovarian cell line, resistant to cisplatin (CH1cisR). A digest of the protocol: as §1
In assay [6] the test system is CH1. In words: Resistance factor, (IC50 of CH1 doxR / IC50 of CH1). To be noted: Homo sapiens.
The test system of assay [7] is A2780. In words: Resistance factor, (IC50 of A2780 cisR cisR / IC50 of A2780). To be noted: Homo sapiens.
For assay [8], the system named is CH1. In words: Resistance factor, (IC50 of CH1 cisR / IC50 of CH1). To be noted: Homo sapiens; CH1cisR.

Consider “(2,2':6',2''-terpyridine)platinum (II) complex [listing 1 of 10 here]”, for which the IC50 turned out to be 3.95 µM in the assay on CH1 [1]; 13 µM in the assay on SK-OV-3; 21.5 µM with A2780 [2]; 6.1 µM in the assay with CH1 [3]; 16 µM in the assay with A2780 [4]; 7.5 µM in the assay on CH1 [5].

Take “(2,2':6',2''-terpyridine)platinum (II) complex [listing 2 of 10 here]”: the IC50 is 17.5 µM with CH1 [1], greater than 100 µM in the assay with CH1 [3] and greater than 100 µM in the assay on CH1 [5].

In the case of CISPLATIN [listing 1 of 2 here], the IC50 amounted to 0.5 µM with CH1 [1]; 2.25 µM with SK-OV-3; 8.8 µM with A2780 [2]; 0.4 µM in the assay on CH1 [3]; 0.53 µM in the assay on A2780 [4]; 1.2 µM with CH1 [5].

Turning to “(2,2':6',2''-terpyridine)platinum (II) complex [listing 3 of 10 here]”, the IC50 in the assay on CH1 [1] is 0.85 µM; in the assay on SK-OV-3, 9.2 µM; in the assay with A2780 [2] it was 6.7 µM; in the assay with CH1 [3] it was 2.1 µM; with A2780 [4], 5.8 µM; with CH1 [5] it was 2.1 µM.

Regarding “(2,2':6',2''-terpyridine)platinum (II) complex [listing 4 of 10 here]”, the IC50 with CH1 [1] was 5 µM; with SK-OV-3 it was 17 µM; in the assay on A2780 [2] it was 92 µM; in the assay on CH1 [3] it was 14 µM; in the assay with A2780 [4] it was 40 µM; in the assay with CH1 [5], 12.5 µM.

Take “(2,2':6',2''-terpyridine)platinum (II) complex [listing 5 of 10 here]”: the IC50 in the assay on CH1 [1] is 5.7 µM; in the assay on SK-OV-3 it was 24 µM; in the assay on A2780 [2], greater than 100 µM; with CH1 [3], 17.5 µM; in the assay with CH1 [5], 18 µM.

As to “4'-chloro-2,2':6,2''-Terpyridineplatinum (II) complex [listing 1 of 4 here]”, the Resistance factor was 0.3 in the assay with CH1 [6]; 1.4 and 0.6 in the assay on A2780 [7]; 1 (2×) and 1.3 with CH1 [8].

CARBOPLATIN [listing 1 of 2 here]: the IC50 is 6 µM with CH1 [1]; greater than 100 µM in the assay with SK-OV-3; greater than 100 µM in the assay on A2780 [2]; 6.2 µM in the assay with CH1 [3]; 35 µM in the assay with A2780 [4]; 14 µM in the assay with CH1 [5].

Regarding “4'-chloro-2,2':6,2''-Terpyridineplatinum (II) complex [listing 2 of 4 here]”, the IC50 in the assay on CH1 [1] turned out to be 0.46 µM; in the assay with SK-OV-3, 5.1 µM; in the assay on A2780 [2] it was 1.4 µM; in the assay with CH1 [3] it was 1.4 µM; in the assay on A2780 [4], 2.4 µM; in the assay with CH1 [5], 1.8 µM.

Consider “4'-chloro-2,2':6,2''-Terpyridineplatinum (II) complex [listing 3 of 4 here]”, for which the IC50 in the assay with CH1 [1] was 0.71 µM; in the assay with SK-OV-3 it was 3.5 µM; with A2780 [2] it was 11 µM; in the assay with CH1 [3], 2.05 µM; in the assay with A2780 [4], greater than 25 µM; in the assay on CH1 [5], 2.15 µM.

As to “(2,2':6',2''-terpyridine)platinum (II) complex [listing 6 of 10 here]”, the Resistance factor in the assay with A2780 [7] is 1.3 [middle of 6 runs]; with CH1 [8] it was 0.9 (3×) and 1 (2×) and 1.2 (3×).

Consider CISPLATIN [listing 2 of 2 here], for which the Resistance factor in the assay with CH1 [6] was determined as 1.2; in the assay on A2780 [7], 16.6; with CH1 [8] it was 3.

Regarding “(2,2':6',2''-terpyridine)platinum (II) complex [listing 7 of 10 here]”, the IC50 amounted to 1.5 µM in the assay with CH1 [1]; 13.5 µM with SK-OV-3; 25 µM with A2780 [2]; 7.2 µM in the assay with CH1 [3]; 27 µM with A2780 [4]; 8.9 µM with CH1 [5].

“(2,2':6',2''-terpyridine)platinum (II) complex [listing 8 of 10 here]”: the IC50 with CH1 [1] is 3.75 µM; with SK-OV-3, 15 µM; with A2780 [2] it was 23.5 µM; in the assay with CH1 [3], 5.2 µM; in the assay on A2780 [4], 11.5 µM; with CH1 [5], 4.5 µM.

Take “(2,2':6',2''-terpyridine)platinum (II) complex [listing 9 of 10 here]”: the IC50 with CH1 [1] was 5.4 µM; with SK-OV-3, greater than 100 µM; with CH1 [3], 15.5 µM; with A2780 [4], 21.5 µM; with CH1 [5], 14 µM.

For “(2,2':6',2''-terpyridine)platinum (II) complex [listing 10 of 10 here]”, the IC50 was 1.05 µM in the assay on CH1 [1]; 29.5 µM in the assay with A2780 [2]; 5 µM in the assay with CH1 [3]; 39 µM with A2780 [4]; 5.8 µM in the assay with CH1 [5].

With CARBOPLATIN [listing 2 of 2 here], the Resistance factor in the assay with CH1 [6] is 1; with CH1 [8] it was 2.3.

Regarding “4'-chloro-2,2':6,2''-Terpyridineplatinum (II) complex [listing 4 of 4 here]”, the IC50 with SK-OV-3 is 1.8 µM; with A2780 [2], 6.6 µM; with CH1 [3], 2.15 µM; with A2780 [4], 4.75 µM.
